Experimental findings from ChEMBL document CHEMBL4368938, “Design, synthesis and biological evaluation of inhibitors of cathepsin K on dedifferentiated chondrocytes” (Bioorg Med Chem, 2019) are described below.

Activity calls are given as the source filed them. The calls are words filed in the database; no cut-off is given here.

Series [1] addresses 72 kDa type IV collagenase (Mus musculus) (UniProt P33434). Description: Inhibition of MMP2 in mouse Primary chondrocytes derived after 2 passages at 1 uM after 24 hrs by Coomassie blue staining-based zymography assay. In kind it is cell-based. A digest of the protocol: (§1)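 Gelatin zymography of extracellular medium from primary mouse chondrocytes. Medium collected in pH 7.5 Tris/EGTA/Triton extraction buffer, and equal protein run on 8% SDS gels with 1.2 mg/mL gelatin. Renatured in Tris/20% glycerol (2 × 45 min), then pH 7.4 Tris/NaCl/5 mM CaCl2 buffer. After 30 min, fresh buffer with 0.1% DMSO ± inhibitor for 24 h at 37 °C. Coomassie stained; clear bands scored. Triplicate.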

In series [2] the target is T1, Cathepsin K (Mus musculus) (UniProt P55097).
T1 sequence (whole entry): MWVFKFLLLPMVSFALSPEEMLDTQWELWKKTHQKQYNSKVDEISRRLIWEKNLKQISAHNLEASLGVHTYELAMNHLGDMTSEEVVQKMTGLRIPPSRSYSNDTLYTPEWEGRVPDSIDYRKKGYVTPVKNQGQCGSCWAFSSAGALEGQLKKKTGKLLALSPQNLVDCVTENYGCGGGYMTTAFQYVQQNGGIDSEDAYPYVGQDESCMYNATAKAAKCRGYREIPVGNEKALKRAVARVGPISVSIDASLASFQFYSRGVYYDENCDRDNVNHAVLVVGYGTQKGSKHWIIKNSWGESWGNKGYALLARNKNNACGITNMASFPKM
Description: Inhibition of cathepsin K in mouse Primary chondrocytes derived after 2 passages at 1 uM after 24 hrs by Coomassie blue staining-based zymography assay. In kind it is cell-based. An outline of the steps:
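Chondrocyte lysates in pH 7.5 extraction buffer. Equal protein resolved on 12% SDS gels containing 2 mg/mL gelatin. Renatured in Tris/glycerol, then developed in pH 6.0 100 mM sodium phosphate with 1 mM EDTA and 2 mM DTT. After 30 min, buffer exchanged for fresh buffer with 0.1% DMSO ± inhibitor for 24 h at 37 °C. Coomassie stain and destain; lysis zones indicate activity.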

The target of series [3] is T1, Cathepsin K (Mus musculus). Description: Inhibition of cathepsin K in mouse Primary chondrocytes derived after 2 passages at 0.1 to 1 uM using Z-GPR-4MbetaNA as substrate by fluorescence assay relative to control. In kind it is cell-based. An outline of the steps: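 Lysates of passaged primary chondrocytes in zymography extraction buffer. Incubated with Z-GPR-4MβNA (1 mg/mL), and released 4MβNA captured with 10 μM 5-nitrosalicylaldehyde. Fluorescence read at ex 488/em 525 nm, at least three reads per condition. Activity taken as (control − sample fluorescence) normalized to Bradford protein. Three independent experiments in triplicate.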

Series [4] concerns the target Matrix metalloproteinase-9 (Mus musculus) (UniProt P41245). Briefly: Inhibition of MMP9 in mouse Primary chondrocytes derived after 2 passages at 1 uM after 24 hrs by Coomassie blue staining-based zymography assay. The class given is cell-based. An outline of the steps: as §1
The species entered for series [5] is Mus musculus. Briefly: Inhibition of aggrecanase in mouse Primary chondrocytes derived after 2 passages assessed as effect on measuring sGAG content at 1 uM by Alcian blue staining-based assay. In kind it is cell-based. A digest of the protocol:
(§2)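 Passaged primary chondrocytes cultured ± inhibitor. Washed in PBS, fixed in 4% formaldehyde for 30 min at RT, then stained 30 min with 1% Alcian blue in 0.1 N HCl. Dye extracted with 33% isopropanol in 4.0 mol/L GnCl and A595 measured. Three independent experiments in triplicate.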

Series [6] is filed under the species Mus musculus. Briefly: Inhibition of aggrecanase in mouse Primary chondrocytes derived after 0 passages assessed as effect on measuring sGAG content at 1 uM by Alcian blue staining-based assay. In kind it is cell-based.
Series [7] in a line: Cytotoxicity against mouse MOVAS1 cells assessed as reduction in cell viability at 0.001 to 5 uM after 3 days by MTT assay. The class given is cell-based. To be noted: 72 h. An outline of the steps:
(§3)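 Cells plated at 60000/well (primary chondrocytes from epiphyseal cartilage of 5-6 day-old SWISS mice) or 100 000/well (MG-63, MOVAS cell lines). Grown in DMEM with 10% FBS plus penicillin/streptomycin, with or without inhibitor, for 3 days up to confluence. MTT 0.125 mg/mL final for 4 h, then DMSO solubilization and A570 read. Normalized to 0.1% DMSO control as 100%. Three sample pools, each in triplicate (n = 9).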
For orientation: Formazan colour is commonly taken as a measure of viable cells.

Series [8] in a line: Cytotoxicity against mouse Primary chondrocytes assessed as reduction in cell viability at 0.001 to 5 uM after 3 days by MTT assay. To be noted: 72 h. An outline of the steps:
as §3

The target in series [9] is Cathepsin S (Homo sapiens, UniProt P25774). Briefly: Inhibition of recombinant human cathepsin S expressed in Escherichia coli.
Chain of Cathepsin S (P25774 whole entry): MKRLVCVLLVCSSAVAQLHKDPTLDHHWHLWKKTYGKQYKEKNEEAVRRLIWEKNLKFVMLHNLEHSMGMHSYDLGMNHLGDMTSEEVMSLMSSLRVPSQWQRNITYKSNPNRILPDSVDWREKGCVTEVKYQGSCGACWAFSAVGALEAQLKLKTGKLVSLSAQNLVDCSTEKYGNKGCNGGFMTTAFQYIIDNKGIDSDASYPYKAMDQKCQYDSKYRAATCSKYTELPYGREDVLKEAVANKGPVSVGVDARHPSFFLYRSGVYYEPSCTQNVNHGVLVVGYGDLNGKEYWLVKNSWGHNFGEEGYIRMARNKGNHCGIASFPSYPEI
Series [10] deals with MG-63. Briefly: Cytotoxicity against human MG63 cells assessed as reduction in cell viability at 0.001 to 5 uM after 3 days by MTT assay. The note with it: mg-63, 72 h. The class given is cell-based. An outline of the steps: as §3
Series [11] addresses T2, Cathepsin K (Homo sapiens, UniProt P43235).
T2 sequence (P43235 whole entry): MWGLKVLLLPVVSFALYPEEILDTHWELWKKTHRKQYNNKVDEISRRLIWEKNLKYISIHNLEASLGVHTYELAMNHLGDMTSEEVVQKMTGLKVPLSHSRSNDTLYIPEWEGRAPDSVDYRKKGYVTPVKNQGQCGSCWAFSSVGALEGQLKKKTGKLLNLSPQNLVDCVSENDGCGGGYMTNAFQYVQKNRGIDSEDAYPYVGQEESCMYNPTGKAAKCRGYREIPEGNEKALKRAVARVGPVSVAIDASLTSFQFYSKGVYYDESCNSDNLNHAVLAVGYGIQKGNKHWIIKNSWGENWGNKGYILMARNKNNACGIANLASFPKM
Briefly: Inhibition of recombinant His-tagged human cathepsin K expressed in Escherichia coli.

For series [12], the species on record is Mus musculus. Description: Inhibition of aggrecanase in mouse Primary chondrocytes derived after 1 passages assessed as effect on measuring sGAG content at 1 uM by Alcian blue staining-based assay. In kind it is cell-based. An outline of the steps: as §2
Series [13] concerns the target Procathepsin L (Homo sapiens, UniProt P07711). Briefly: Inhibition of human liver cathepsin L.

Chain of 72 kDa type IV collagenase (Mus musculus) (P33434 whole entry): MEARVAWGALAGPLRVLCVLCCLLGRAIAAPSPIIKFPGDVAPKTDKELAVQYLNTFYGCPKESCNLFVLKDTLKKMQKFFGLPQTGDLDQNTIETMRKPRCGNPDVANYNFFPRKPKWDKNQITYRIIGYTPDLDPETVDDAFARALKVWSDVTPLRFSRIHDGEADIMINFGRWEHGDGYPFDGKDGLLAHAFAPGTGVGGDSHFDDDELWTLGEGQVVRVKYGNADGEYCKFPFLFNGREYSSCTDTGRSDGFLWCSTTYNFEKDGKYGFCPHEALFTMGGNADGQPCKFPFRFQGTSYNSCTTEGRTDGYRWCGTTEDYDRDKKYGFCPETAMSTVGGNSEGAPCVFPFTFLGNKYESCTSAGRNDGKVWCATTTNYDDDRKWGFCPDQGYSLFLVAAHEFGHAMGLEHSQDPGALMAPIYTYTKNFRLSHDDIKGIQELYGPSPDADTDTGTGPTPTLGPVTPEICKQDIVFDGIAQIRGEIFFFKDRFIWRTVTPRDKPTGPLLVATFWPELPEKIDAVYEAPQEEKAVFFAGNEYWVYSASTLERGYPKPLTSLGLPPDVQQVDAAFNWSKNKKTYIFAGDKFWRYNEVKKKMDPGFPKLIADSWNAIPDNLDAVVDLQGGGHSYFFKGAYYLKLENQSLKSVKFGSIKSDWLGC
Chain of Matrix metalloproteinase-9 (Mus musculus) (P41245 whole entry): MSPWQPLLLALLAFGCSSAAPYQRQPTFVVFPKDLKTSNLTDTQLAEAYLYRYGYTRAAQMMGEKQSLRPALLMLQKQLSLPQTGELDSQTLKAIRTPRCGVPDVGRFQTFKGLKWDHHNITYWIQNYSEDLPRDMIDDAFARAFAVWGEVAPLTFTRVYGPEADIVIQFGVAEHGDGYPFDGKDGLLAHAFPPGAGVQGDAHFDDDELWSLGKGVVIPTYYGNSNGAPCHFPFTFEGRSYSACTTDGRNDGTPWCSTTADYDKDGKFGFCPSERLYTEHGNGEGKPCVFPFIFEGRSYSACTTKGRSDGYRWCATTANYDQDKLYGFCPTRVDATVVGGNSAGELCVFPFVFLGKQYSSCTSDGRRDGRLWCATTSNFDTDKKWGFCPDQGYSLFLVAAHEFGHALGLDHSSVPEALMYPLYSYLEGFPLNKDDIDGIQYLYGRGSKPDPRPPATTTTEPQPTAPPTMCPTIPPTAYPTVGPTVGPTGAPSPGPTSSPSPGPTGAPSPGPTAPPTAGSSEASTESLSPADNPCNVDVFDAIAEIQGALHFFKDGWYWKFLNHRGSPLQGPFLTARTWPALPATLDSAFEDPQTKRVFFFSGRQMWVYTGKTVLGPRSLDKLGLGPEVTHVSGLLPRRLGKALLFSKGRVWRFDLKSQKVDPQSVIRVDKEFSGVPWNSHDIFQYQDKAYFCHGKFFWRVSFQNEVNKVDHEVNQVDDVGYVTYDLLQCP
Chain of Procathepsin L (P07711 whole entry): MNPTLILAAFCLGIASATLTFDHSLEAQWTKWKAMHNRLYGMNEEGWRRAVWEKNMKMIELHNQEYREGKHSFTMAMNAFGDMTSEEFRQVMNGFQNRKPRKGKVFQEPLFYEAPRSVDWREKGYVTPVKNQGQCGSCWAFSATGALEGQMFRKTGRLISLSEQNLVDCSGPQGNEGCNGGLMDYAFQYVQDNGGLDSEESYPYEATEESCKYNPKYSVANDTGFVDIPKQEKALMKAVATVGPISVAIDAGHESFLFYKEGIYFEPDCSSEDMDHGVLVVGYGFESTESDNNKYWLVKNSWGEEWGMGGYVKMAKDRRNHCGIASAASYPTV

By inhibition is commonly meant the drop in the measured response relative to a control, in per cent. `CC(C)(F)C[C@H](N[C@@H](c1ccc(-c2ccc(S(C)(=O)=O)cc2)cc1)C(F)(F)F)C(=O)NC1(C#N)CC1`: the inhibition result in series [1] and in [4] was “inactive” each time. The inhibition entry in series [2] is “Active”. In [3], this compound registered an inhibition of 19 to 30%.

As usually defined, the IC50 is the concentration that inhibits the measured activity by half. As usually defined, the Ki is a measure of affinity in units of concentration, obtained from inhibition or displacement. Regarding `CC(C)CC(C(=O)N(C)N(C)C#N)c1cccc(-c2ccc(S(C)(=O)=O)cc2)c1` (racemic), the inhibition result in series [5], in series [6], in [1], in series [4] and in series [12] was “inactive” in each case. For the same compound, in [2], the inhibition result was “Active”. The Activity result in series [7], in series [8] and in [10] was “Non-Toxic” in each case. In addition, the inhibition in series [3] lay within 30 to 40%. In addition, the IC50 was determined as 1.02 µM in series [9], 0.015 µM in [11] and 2.71 µM in series [13]. Moreover, the results for the inhibitory constant (Ki) in series [9], in series [11] and in [13] were 0.735 µM, 0.00721 µM and 0.406 µM, respectively.
